Columns and labels:
Plasmodium falciparum [1] = assay: ST_JUDE: Plasmodium falciparum 3D7 EC50 (uM) as measured by SYBR green dye; type: functional, organism-based
Plasmodium falciparum [2] = assay: ST_JUDE: Plasmodium falciparum K1 EC50 (uM) as measured by SYBR green dye; type: functional, organism-based
Plasmodium falciparum [3] = assay: ST_JUDE: Cytotoxicity against Plasmodium falciparum 3D7; type: functional, organism-based
How it was run: (§1)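 Asexual P. falciparum grown in human erythrocytes, exposed to compounds for 72 h, and growth read as the DNA quantity in treated versus control cultures. Dose-response run at 12 concentrations from 10 μM to 5 nM.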

Plasmodium falciparum [4] = assay: ST_JUDE: Cytotoxicity against Plasmodium falciparum K1; type: functional, organism-based; how it was run: as §1
Plasmodium falciparum [5] = assay: ST_JUDE: Cytotoxicity against Plasmodium falciparum V1/S; type: functional, organism-based
Toxoplasma gondii = assay: ST_JUDE: Growth inhibition of to Toxoplasma gondii, in human U-2OS cells, as measured by luciferase.; type: functional, organism-based; conditions: RH, U2OS
How it was run: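 T. gondii parasites engineered to express luciferase; drug sensitivity read by luminescence.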

Trypanosoma brucei = assay: ST_JUDE: Cytotoxicity using luciferase to measure ATP as an indicator of the viability of Trypanosoma brucei; type: functional, organism-based
Leishmania major = assay: ST_JUDE: Cytotoxicity using Alamar Blue to measure viability of Leishmania major; type: functional, organism-based
How it was run: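 L. major promastigotes; drug susceptibility read with Alamar Blue.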

[6] = ST_JUDE: Cytotoxicity using luciferase to measure ATP as an indicator of the viability of human foreskin fibroblast cells (BJ); type: toxicity, cell-based
[7] = ST_JUDE: Cytotoxicity using luciferase to measure ATP as an indicator of the viability of human epithelial hepatocellular carcinoma cells (HepG2); type: toxicity, cell-based
[8] = ST_JUDE: Cytotoxicity using luciferase to measure ATP as an indicator of the viability of human epithelial embryonic kidney cells (HEK293); type: toxicity, cell-based
[9] = ST_JUDE: Cytotoxicity using luciferase to measure ATP as an indicator of the viability of human Burkitt''s lymphoma lymphoblast cells (Raji); type: toxicity, cell-based
Plasmodium falciparum [10] = assay: ST_JUDE: Cytotoxicity against Plasmodium falciparum Dd2; type: functional, organism-based
Plasmodium falciparum [11] = assay: ST_JUDE: Cytotoxicity against Plasmodium falciparum W2; type: functional, organism-based
Plasmodium falciparum [12] = assay: ST_JUDE: Cytotoxicity against Plasmodium falciparum SB-A6; type: functional, organism-based
Plasmodium falciparum [13] = assay: ST_JUDE: Cytotoxicity against Plasmodium falciparum D10 transfected with yeast DHOD; type: functional, organism-based

**Q.** With OC(CNC1CCCCC1)Cn1c2ccc(Cl)cc2c2cc(Cl)ccc21 (configuration not stated) as the molecule, how does the EC50 (Plasmodium falciparum [1]) read?
**A.** 388 nM

**Q.** What about the EC50 (Plasmodium falciparum [2]) of the same molecule?
**A.** 172 nM

**Q.** What about the EC50 (Plasmodium falciparum [3]) of the same molecule?
**A.** 1390 nM

**Q.** And the EC50 (Plasmodium falciparum [4])?
**A.** 348 nM

**Q.** What about the EC50 (Plasmodium falciparum [5]) of the same molecule?
**A.** 974 nM

**Q.** What about the EC50 (Toxoplasma gondii) of the same molecule?
**A.** > 21300 nM

**Q.** And the EC50 (Trypanosoma brucei)?
**A.** 1970 nM

**Q.** And the EC50 (Leishmania major)?
**A.** > 16600 nM

**Q.** And the EC50 [6]?
**A.** > 38800 nM

**Q.** And the EC50 [7]?
**A.** 17200 nM

**Q.** And the EC50 [8]?
**A.** > 38800 nM

**Q.** And the EC50 [9]?
**A.** > 38800 nM

**Q.** And the EC50 (Plasmodium falciparum [10])?
**A.** 132 nM

**Q.** What about the EC50 (Plasmodium falciparum [11]) of the same molecule?
**A.** 177 nM

**Q.** What about the EC50 (Plasmodium falciparum [12]) of the same molecule?
**A.** 1050 nM

**Q.** What about the EC50 (Plasmodium falciparum [13]) of the same molecule?
**A.** 916 nM

**Q.** Which EC50 (Plasmodium falciparum [1]) does the source give for Cc1cccc(CN2CCC(CNC(=S)Nc3ccc4nc(N5CCN(C)CC5)cc(C)c4c3)CC2)c1 here?
**A.** 395 nM

**Q.** What about the EC50 (Plasmodium falciparum [2]) of the same molecule?
**A.** 1250 nM

**Q.** What about the EC50 (Plasmodium falciparum [3]) of the same molecule?
**A.** 1140 nM

**Q.** What about the EC50 (Plasmodium falciparum [4]) of the same molecule?
**A.** 995 nM

**Q.** What about the EC50 (Plasmodium falciparum [5]) of the same molecule?
**A.** 1990 nM

**Q.** What about the EC50 (Toxoplasma gondii) of the same molecule?
**A.** > 23200 nM

**Q.** And the EC50 (Trypanosoma brucei)?
**A.** 4800 nM

**Q.** What about the EC50 (Leishmania major) of the same molecule?
**A.** > 18100 nM

**Q.** And the EC50 [6]?
**A.** 9560 nM

**Q.** What about the EC50 [7] of the same molecule?
**A.** 6040 nM

**Q.** And the EC50 [8]?
**A.** 13600 nM

**Q.** What about the EC50 [9] of the same molecule?
**A.** 22600 nM

**Q.** And the EC50 (Plasmodium falciparum [10])?
**A.** 506 nM

**Q.** And the EC50 (Plasmodium falciparum [11])?
**A.** 2230 nM

**Q.** And the EC50 (Plasmodium falciparum [12])?
**A.** 708 nM

**Q.** And the EC50 (Plasmodium falciparum [13])?
**A.** 1050 nM

From ChEMBL document CHEMBL1154198, “Chemical genetics of Plasmodium falciparum” (Nature, 2010)
